Results reported in PMC12166256 (Clinical Pharmacology and Therapeutics, 2025).
Marks after values point to notes of the source that are not given here.

Key:
[1] = Food effect study: plasma pharmacokinetics; format: in vivo, human; details: for AUC (0 to infinity), geometric mean / AUC (0 to infinity), mean ± SD / C max, geometric mean / C max, mean ± SD / t 1/2z, geometric mean / t 1/2z, mean ± SD / t lag, median / t max, median: 200 mg single dose
TNFα = details: in vitro; cited from earlier work
[2] = cited from earlier work
P-glycoprotein (P-gp) = details: in vitro studies; cited from earlier work
[3] = test system: collagen-induced arthritis mouse model; details: cited from earlier work
[4] = SAD study: plasma pharmacokinetics; format: in vivo, human; details: for plasma concentrations: SAD 5 mg, below the LLOQ
Procedure, shortened: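 Healthy males aged 18–55 got single oral doses in six SAD cohorts (5–600 mg), 6 active and 2 placebo per cohort, all fasted. Plasma was drawn pre-dose and at 1, 2, 3, 4, 6, 8, 12, 18, 24, 36, 48, 60 and 72 h; 96 h only for dose levels 4–6. LC–MS/MS, LLOQ 2 ng/mL. Non-compartmental parameters; AUC excluded when extrapolation exceeded 30%.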

[5] = Food effect study: safety and tolerability; format: in vivo, human
Procedure, shortened: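 Healthy males aged 18–55 with BMI 18–30 kg/m² were followed through dosing and a 6–8-day follow-up. Checks: physical examination, clinical laboratory tests, vital signs and 12-lead ECG, with adverse events coded in MedDRA. Events of special interest: ALT ≥2×ULN, QTcF ≥500 ms, Grade ≥2 photosensitivity, symptomatic overdose. Treatment-emergent events were summarised descriptively by organ class, preferred term and dose level for all exposed participants.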

AUC higher in the fed state than in the fasted state ([1]; 200 mg): 18% | AUClast higher in the fed state than in the fasted state ([1]; 200 mg): 16% | C max higher in the fed state than in the fasted state ([1]; 200 mg): 14% | delay of maximum plasma concentrations, fed compared to fasted ([1]; 200 mg): 1 h | AUC (0 to infinity), geometric mean ([1]; fasted): (2,010) [26] ng·h/mL | AUC (0 to infinity), mean ± SD ([1]; fasted): 2,060 ± 539 ng·h/mL | C max, geometric mean ([1]; fasted): (119) [32] ng/mL | C max, mean ± SD ([1]; fasted): 123 ± 39.5 ng/mL | t 1/2z, geometric mean ([1]; fasted): (21.9) [23] h | t 1/2z, mean ± SD ([1]; fasted): 22.5 ± 5.23 h | t lag, median ([1]; fasted): 0.00 h | t max, median ([1]; fasted): 3.00 h | AUC (0 to infinity), geometric mean ([1]; fed): (2,340) [33] ng·h/mL | AUC (0 to infinity), mean ± SD ([1]; fed): 2,430 ± 815 ng·h/mL | C max, geometric mean ([1]; fed): (132) [35] ng/mL | C max, mean ± SD ([1]; fed): 138 ± 48.1 ng/mL | t 1/2z, geometric mean ([1]; fed): (27.3) [18] h | t 1/2z, mean ± SD ([1]; fed): 27.6 ± 4.84 h | t lag, median ([1]; fed): 0.00 h | t max, median ([1]; fed): 4.00 h | AUC geometric mean ratio, point estimate ([1]; 200 mg, fed vs. fasted): 1.18 | AUClast geometric mean ratio, point estimate ([1]; 200 mg, fed vs. fasted): 1.16 | C max geometric mean ratio, point estimate ([1]; 200 mg, fed vs. fasted): 1.14 | effect of food on the PK characteristics ([1]; high-fat meal): no relevant effects | plasma concentrations [4]: < 2 ng/mL | C max, geometric mean ([4]; SAD 20 mg fasted): (5.12) [24] ng/mL | C max, mean ± SD ([4]; SAD 20 mg fasted): 5.25 ± 1.24 ng/mL | t last, median ([4]; SAD 20 mg fasted): 18.05 h | t max, median ([4]; SAD 20 mg fasted): 5.00 h | AUC (0 to infinity), mean ([4]; SAD 20 mg fasted, n = 1): 101 ^b ± NC ng·h/mL | t 1/2z, geometric mean ([4]; SAD 20 mg fasted, n = 5): (13.6) [48] h | t 1/2z, mean ([4]; SAD 20 mg fasted, n = 5): 15.0 ^c ± 7.21 h | AUC (0 to infinity), geometric mean ([4]; SAD 60 mg fasted): (409) [25] ng·h/mL | AUC (0 to infinity), mean ± SD ([4]; SAD 60 mg fasted): 420 ± 103 ng·h/mL | C max, geometric mean ([4]; SAD 60 mg fasted): (20.5) [24] ng/mL | C max, mean ± SD ([4]; SAD 60 mg fasted): 21.0 ± 5.08 ng/mL | t 1/2z, geometric mean ([4]; SAD 60 mg fasted): (20.9) [28] h | t 1/2z, mean ± SD ([4]; SAD 60 mg fasted): 21.6 ± 6.14 h | t last, median ([4]; SAD 60 mg fasted): 48.00 h | t max, median ([4]; SAD 60 mg fasted): 2.50 h | AUC (0 to infinity), geometric mean ([4]; SAD 180 mg fasted): (2,330) [32] ng·h/mL | AUC (0 to infinity), mean ± SD ([4]; SAD 180 mg fasted): 2,450 ± 782 ng·h/mL | C max, geometric mean ([4]; SAD 180 mg fasted): (117) [36] ng/mL | C max, mean ± SD ([4]; SAD 180 mg fasted): 122 ± 43.7 ng/mL | t 1/2z, geometric mean ([4]; SAD 180 mg fasted): (27.1) [17] h | t 1/2z, mean ± SD ([4]; SAD 180 mg fasted): 27.4 ± 4.74 h | t last, median ([4]; SAD 180 mg fasted): 96.21 h | t max, median ([4]; SAD 180 mg fasted): 2.50 h | AUC (0 to infinity), geometric mean ([4]; SAD 400 mg fasted): (4,220) [49] ng·h/mL | AUC (0 to infinity), mean ± SD ([4]; SAD 400 mg fasted): 4,580 ± 2,240 ng·h/mL | C max, geometric mean ([4]; SAD 400 mg fasted): (261) [49] ng/mL | C max, mean ± SD ([4]; SAD 400 mg fasted): 285 ± 139 ng/mL | t 1/2z, geometric mean ([4]; SAD 400 mg fasted): (24.0) [26] h | t 1/2z, mean ± SD ([4]; SAD 400 mg fasted): 24.7 ± 6.47 h | t last, median ([4]; SAD 400 mg fasted): 96.16 h | t max, median ([4]; SAD 400 mg fasted): 3.00 h | AUC (0 to infinity), geometric mean ([4]; SAD 600 mg fasted): (8,900) [37] ng·h/mL | AUC (0 to infinity), mean ± SD ([4]; SAD 600 mg fasted): 9,640 ± 3,540 ng·h/mL | C max, geometric mean ([4]; SAD 600 mg fasted): (483) [39] ng/mL | C max, mean ± SD ([4]; SAD 600 mg fasted): 525 ± 206 ng/mL | t 1/2z, geometric mean ([4]; SAD 600 mg fasted): (23.9) [22] h | t 1/2z, mean ± SD ([4]; SAD 600 mg fasted): 24.4 ± 5.43 h | t last, median ([4]; SAD 600 mg fasted): 96.01 h | t max, median ([4]; SAD 600 mg fasted): 3.00 h
Compound: CN1C(=O)c2cccc(OC(F)F)c2[C@H]2C[C@@H]1c1nc3ccc(-c4cnc(C5(N)CCC5)nc4)cc3n12 [Balinatunfib]
concentration leading to 90% occupancy of TNFα [OCC90] (TNFα): 16 nM | bioavailability ([2]; across animal species): moderate to high | fraction unbound ([2]; preclinical studies): high | tissue distribution ([2]; preclinical studies): high | active transport by P-glycoprotein (P-gp) (P-glycoprotein (P-gp)): substrate | average free efficacious exposure in mice ([3]; collagen-induced arthritis mouse model): 24 nM | efficacy in collagen-induced arthritis mouse model ([3]; in vivo): antibody‐like efficacy | plasma concentrations ([4]; listed as balinatunfib): In the SAD study, all doses were administered under fasted conditions. The PK parameters were not calculable for any participant receiving a single dose of 5 mg balinatunfib, as all concentrations were below the LLOQ (2 ng/mL). | participants with at least one TEAE ([5]; 200 mg fasted (five of eight)): 62.5% | Any event TEAE, events ([5]; 200 mg fasted, N = 8): 7
